Assay results as given in ChEMBL document CHEMBL2057147, “Synthesis and in vitro antitumor activity of novel scopoletin derivatives” (Bioorg Med Chem Lett, 2012).
The source made the active and inactive calls. No cut-off for these calls is given here.

Tests used:
[1] = tested on: MCF7; assay: Antiproliferative activity against human MCF7 cells at 20 uM after 72 hrs by crystal violet staining method relative to control; assay type: functional
In short: (§1)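 Single-concentration growth inhibition in MCF-7 and MDA-MB 231 cells at 10 and 20 µM after 72 h, given as corrected treated/control percentage (T/C_corr %).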

[2] = tested on: MDA-MB-231; assay: Antiproliferative activity against human MDA-MB-231 cells at 20 uM after 72 hrs by crystal violet staining method relative to control; assay type: functional; in short: as §1
[3] = tested on: MCF7; assay: Antiproliferative activity against human MCF7 cells after 72 hrs by crystal violet staining method; assay type: functional, cell-based; settings: for IC50: MCF7, 72 h
In short: (§2)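 Cells seeded at a known number in 96-well plates and exposed to increasing compound concentrations for 72 h; IC50 taken from the concentration–growth-inhibition data.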

[4] = tested on: MDA-MB-231; assay: Antiproliferative activity against human MDA-MB-231 cells after 72 hrs by crystal violet staining method; assay type: functional, cell-based; settings: for IC50: MDA-MB-231, 72 h; in short: as §2
[5] = tested on: HT-29; assay: Antiproliferative activity against human HT-29 cells after 72 hrs by crystal violet staining method; assay type: functional, cell-based; settings: for IC50: HT-29, 72 h; in short: as §2
[6] = tested on: MCF7; assay: Cytocidal activity against human MCF7 cells at 10 uM after 72 hrs by crystal violet staining method; assay type: functional, cell-based; in short: as §1
[7] = tested on: MDA-MB-231; assay: Cytocidal activity against human MDA-MB-231 cells at 10 uM after 72 hrs by crystal violet staining method; assay type: functional, cell-based; in short: as §1
[8] = tested on: MCF7; assay: Ratio of scopoletin IC50 to compound IC50 for human MCF7 cells; assay type: functional
[9] = tested on: MDA-MB-231; assay: Ratio of scopoletin IC50 to compound IC50 for human MDA-MB-231 cells; assay type: functional
[10] = tested on: HT-29; assay: Ratio of scopoletin IC50 to compound IC50 for human HT-29 cells; assay type: functional
[11] = tested on: MCF7; assay: Cytocidal activity against human MCF7 cells at 20 uM after 72 hrs by crystal violet staining method relative to control; assay type: functional; in short: as §1
[12] = tested on: MDA-MB-231; assay: Cytocidal activity against human MDA-MB-231 cells at 20 uM after 72 hrs by crystal violet staining method relative to control; assay type: functional; in short: as §1
[13] = tested on: MCF7; assay: Cytostatic activity against human MCF7 cells at 20 uM after 72 hrs by crystal violet staining method relative to control; assay type: functional; in short: as §1
[14] = tested on: MDA-MB-231; assay: Cytostatic activity against human MDA-MB-231 cells at 20 uM after 72 hrs by crystal violet staining method relative to control; assay type: functional; in short: as §1
[15] = tested on: MCF7; assay: Antiproliferative activity against human MCF7 cells at 1.25 to 20 uM up to 144 hrs by crystal violet staining method; assay type: functional, cell-based
In short: (§3)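 Time course at 1.25, 2.5, 5, 10 and 20 µM, with growth inhibition read as corrected treated/control percentage (T/C_corr %) at several incubation times over about 140 h.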

[16] = tested on: HT-29; assay: Antiproliferative activity against human HT-29 cells at 1.25 to 20 uM up to 144 hrs by crystal violet staining method; assay type: functional, cell-based; in short: as §3
[17] = tested on: MDA-MB-231; assay: Induction of apoptosis in human MDA-MB-231 cells assessed as caspase3 activation at 10 uM after 24 hrs by fluorescence detection assay; assay type: functional, cell-based
[18] = tested on: U2OS; assay: Induction of apoptosis in human U2OS cells assessed as caspase3 activation at 10 uM after 24 hrs by fluorescence detection assay; assay type: functional, cell-based

Row | SMILES | T/C [1] [%] | T/C [2] [%] | IC50 [3] [µM] | IC50 [4] [µM] | IC50 [5] [µM] | also measured
1 | COc1cc2ccc(=O)oc2cc1OCC(=O)Nc1ccc(Cl)cc1 | <50 | <50 | 19.5 | 19.3 | 18.1 | 
2 | COc1cc2cc(NC(C)=O)c(=O)oc2cc1OCC(=O)Nc1ccc(Cl)cc1 |  |  |  |  |  | Activity [3]: Active; Activity [4]: Active; Activity [5]: Active
3 | COc1ccc(NC(=O)COc2cc3oc(=O)c(NC(C)=O)cc3cc2OC)cc1OC | <50 | <50 | 14.9 | 8.4 | > 20 | 
4 | COc1cc2ccc(=O)oc2cc1OCC(=O)Nc1ccc(F)c(Cl)c1 | <50 | <50 | 6.5 | 6.3 | 7.6 | Activity [6]: Active; Activity [7]: Active; Ratio IC50 [8]: 12; Ratio IC50 [9]: 12; Ratio IC50 [10]: 12
5 | COc1cc2cc(NC(C)=O)c(=O)oc2cc1OCC(=O)Nc1ccc(C)cc1 | <50 | <50 | 19 | 13.9 | > 20 | 
6 | COc1cc2ccc(=O)oc2cc1OCC(=O)Nc1ccc(C(C)(C)C)cc1 |  |  | 10.1 | 8.1 | 19.6 | T/C [11]: <0%; T/C [12]: <0%
7 | COc1ccccc1NC(=O)COc1cc2oc(=O)c(NC(C)=O)cc2cc1OC | <50 | <50 | 17.9 | 14.7 | 19.1 | 
8 | COc1cc2cc(NC(C)=O)c(=O)oc2cc1OCC(=O)Nc1ccc(F)cc1 |  |  |  |  |  | Activity [3]: Active; Activity [4]: Active; Activity [5]: Active
9 | O=c1[nH]cc(F)c(=O)[nH]1 [FLUOROURACIL] |  |  | 4.7 |  |  | 
10 | COc1cc2cc(NC(C)=O)c(=O)oc2cc1OCC(=O)Nc1ccc(C(C)(C)C)cc1 |  |  | 3.9 | 4.5 | 4.3 | T/C [13]: 0%; T/C [14]: 0%; Ratio IC50 [8]: 12; Ratio IC50 [9]: 12; Ratio IC50 [10]: 12; Activity [15]: Active; Activity [16]: Active; Activity [17]: inactive; Activity [18]: inactive
11 | COc1cc2cc(NC(C)=O)c(=O)oc2cc1OCC(=O)Nc1cccc(C(C)=O)c1 |  |  |  |  |  | Activity [3]: Active; Activity [4]: Active; Activity [5]: Active
12 | COc1cc2ccc(=O)oc2cc1O [SCOPOLETIN] |  |  | > 100 | > 100 | > 100 | 
